We go through 27 molecules from ChEMBL document CHEMBL3611983, “Highly Potent and Selective MT2 Melatonin Receptor Full Agonists from Conformational Analysis of 1-Benzyl-2-acylaminomethyl-tetrahydroquinolines” (J Med Chem, 2015).

The term Ki denotes a dissociation constant, usually derived from enzyme kinetics or from competition with a known ligand. By EC50 is commonly meant the midpoint of the concentration-response curve. Broadly, the Emax is the maximal effect, on the per cent scale that the assay sets.

A short description of assay [1]: Displacement of 2-[125I]-Iodomelatonin from human MT2 receptor transfected in CHO cell membranes after 120 mins. Summed up: (§1)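 Membranes from CHO cells stably expressing the receptor were pelleted and homogenized in Tris 5 mM/EDTA 2 mM, then held at -80 °C. Assay buffer was 50 mM Tris-HCl pH 7.4 with 5 mM MgCl2. Radioligand was 20 pM, with nonspecific binding defined by 1 μM melatonin.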

In assay [2] the target is T1, Melatonin receptor type 1A (Homo sapiens, UniProt P48039). The assay is described as follows: Displacement of 2-[125I]-Iodomelatonin from human MT1 receptor transfected in CHO cell membranes after 120 mins. Summed up:
as §1

Assay [3] concerns the target T1, Melatonin receptor type 1A. Briefly: Intrinsic activity at human MT1 receptor transfected in CHO cell membranes after 1 hr by [35S]GTPgammaS binding assay. In kind it is functional. Put shortly: (§2)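 Transfected CHO membranes at 20 μg/mL were incubated in 20 mM HEPES pH 7.4 with 100 mM NaCl, 3 μM GDP, 3 mM MgCl2 and 20 μg/mL saponin. 0.2 nM [35S]GTPγS was added and incubation ran 1 h at room temperature. Nonspecific binding was defined by 10 μM GTPγS, with 1 μM melatonin as reference. Filtration was on GF/B. Curves used 7 concentrations in duplicate, giving EC50 and Emax.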

Assay [4] can be described thus: (§3) Intrinsic activity at human MT2 receptor transfected in CHO cell membranes after 1 hr by [35S]GTPgammaS binding assay. Put shortly: as §2
The test system of another assay is CHO. Described as §3. Put shortly: as §2
For the next assay, the species on record is Homo sapiens. The assay is described as follows: Selectivity ratio of Ki for human MT1 receptor to Ki for human MT2 receptor.

Where only a bound is given, the exact number is not on record here.

T1 sequence (P48039 whole entry): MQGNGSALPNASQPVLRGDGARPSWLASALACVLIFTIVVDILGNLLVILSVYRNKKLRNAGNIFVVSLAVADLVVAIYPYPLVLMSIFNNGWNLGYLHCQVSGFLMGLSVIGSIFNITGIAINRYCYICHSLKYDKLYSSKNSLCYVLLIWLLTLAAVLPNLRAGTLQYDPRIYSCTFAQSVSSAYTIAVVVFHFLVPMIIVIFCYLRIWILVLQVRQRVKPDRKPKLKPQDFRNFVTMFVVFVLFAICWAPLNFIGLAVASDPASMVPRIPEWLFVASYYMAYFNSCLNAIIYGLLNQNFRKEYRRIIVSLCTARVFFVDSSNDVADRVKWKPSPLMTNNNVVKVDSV

Turning to `CC(=O)NC[C@H]1CCc2ccccc2N1Cc1ccccc1`, the Ki in assay [1] was determined as 0.1 nM; in assay [2], 45 nM. Also, the EC50 in assay [3] is 192 nM; in assay [4], 1.9 nM. Further, the Emax in assay [3] came to 52%; in the assay with CHO, 80%.

For `CC(=O)NC[C@@H]1CCc2ccccc2N1Cc1ccccc1`, the Ki is 6.2 nM in assay [1] and 122 nM in assay [2]. Besides, the EC50 in assay [4] turned out to be 19 nM. The molecule further yielded an Emax with CHO of 60%.

For the molecule `CCC(=O)NCc1ccc2c(OC)cccc2n1`, the Ki was 4450 nM in assay [1] and above 10000 nM in assay [2].

For `CCC(=O)NCC1CCc2c(cccc2OC)N1` (racemic), the results for the Ki in assay [1] and in assay [2] were 21 nM and 57 nM, respectively. The concentration for a half-maximal effect (EC50) came to 906 nM in assay [3] and 165 nM in assay [4]. Moreover, the Emax in assay [3] was 70%; in the assay on CHO, 98%.

For `CCC(=O)NCC1CCc2ccccc2N1` (racemic), the Ki in assay [1] is 2.2 nM; in assay [2], 13 nM. The concentration giving a half-maximal response (EC50) in assay [3] amounted to 242 nM; in assay [4], 27 nM. This molecule also registered an Emax in assay [3] of 37%.

`CCNC(=O)NCC1CCc2c(cccc2OC)N1` (racemic): the inhibition constant (Ki) in assay [1] turned out to be 114 nM; in assay [2], 480 nM.

In the case of `CCNC(=O)NCC1CCc2ccccc2N1` (racemic), the figures for the Ki in assay [1] and in assay [2] were 17 nM and 115 nM, respectively. Moreover, the EC50 in assay [3] was 2420 nM; in assay [4], 356 nM. The figures for the Emax (in assay [3]; in the assay on CHO) were 30% and 80%, respectively.

For the molecule `CCNC(=S)NCC1CCc2c(cccc2OC)N1` (racemic), the Ki in assay [1] and in assay [2] was above 1000 nM each time.

For `CCNC(=S)NCC1CCc2ccccc2N1` (racemic), the Ki in assay [1] stood at 90 nM; in assay [2], 305 nM. Besides, the figures for the EC50 in assay [3] and in assay [4] were 2660 nM and 1430 nM, respectively. Moreover, the Emax in assay [3] was 35%; in the assay on CHO, 72%.

Turning to `CCNC(=O)NCC1CCc2c(OC)cccc2N1C` (racemic), the Ki was 1.4 nM in assay [1] and 5 nM in assay [2]. The results for the EC50 in assay [3] and in assay [4] were 160 nM and 10 nM, respectively. Also, the Emax in assay [3] was 92%; with CHO, 105%.

For the molecule `CCNC(=O)NCC1CCc2ccccc2N1C` (racemic), the Ki came out at 3.4 nM in assay [1] and 5.3 nM in assay [2]. Moreover, the EC50 in assay [3] was found to be 110 nM; in assay [4] it was 6.2 nM. Further, the Emax was determined as 69% in assay [3] and 97% in the assay with CHO.

As to `CCNC(=O)NCC1CCc2c(OC)cccc2N1Cc1ccccc1` (racemic), the Ki in assay [1] stood at 2.9 nM; in assay [2], 132 nM. For the same molecule, the figures for the EC50 in assay [3] and in assay [4] were 393 nM and 13 nM, respectively. The figures for the Emax (in assay [3]; with CHO) were 44% and 107%, respectively.

For `CCC(=O)NCC1CCc2c(OC)cccc2N1Cc1ccccc1` (racemic), the Ki in assay [1] was determined as 0.001 nM; in assay [2], 17 nM. Also, the Ratio Ki in the assay listed under Homo sapiens was above 10000. For the same molecule, the EC50 in assay [3] stood at 177 nM; in assay [4], 0.9 nM. Further, the figures for the Emax (in assay [3]; in the assay with CHO) were 79% and 111%, respectively.

For `CCC(=O)NCC1CCc2cc(OC)ccc2N1Cc1ccccc1` (racemic), the Ki in assay [1] amounted to 1.5 nM; in assay [2] it was 186 nM. The molecule further gave a half-maximal effective concentration (EC50) in assay [4] of 4.6 nM. The Emax with CHO amounted to 75%.

`CCC(=O)NCC1CCc2ccc(OC)cc2N1Cc1ccccc1` (racemic): the Ki in assay [1] was found to be 26 nM; in assay [2], 214 nM. The molecule further showed an EC50 in assay [4] of 25 nM. The Emax in the assay with CHO was determined as 42%.

Consider `CCC(=O)NCC1CCc2ccccc2N1Cc1ccccc1` (racemic), for which the Ki in assay [1] was 0.09 nM; in assay [2] it was 37 nM. For the same molecule, the Ratio Ki in the assay filed under Homo sapiens was above 400. For the same molecule, the EC50 came to 36 nM in assay [3] and 0.4 nM in assay [4]. In addition, the maximal response (Emax) stood at 42% in assay [3] and 73% in the assay on CHO.

Take `CC(=O)NCC1CCc2ccccc2N1Cc1ccccc1` (racemic): the inhibition constant Ki in assay [1] stood at 0.04 nM; in assay [2], 45 nM. Also, the EC50 in assay [3] worked out at 31 nM; in assay [4], 0.4 nM. Besides, the maximal effect (Emax) in assay [3] was determined as 35%; in the assay on CHO, 60%.

For the molecule `O=C(NCC1CCc2ccccc2N1Cc1ccccc1)C1CC1` (racemic), the Ki was determined as 0.2 nM in assay [1] and 291 nM in assay [2]. The molecule also returned an EC50 in assay [4] of 0.3 nM. Further, the maximal response (Emax) with CHO amounted to 38%.

With `O=C(NCC1CCc2ccccc2N1Cc1ccccc1)C1CCC1` (racemic), the Ki in assay [1] came to 6.2 nM; in assay [2] it was 633 nM. In addition, the Emax in the assay with CHO was below 15%.

On to `CCC(=O)NCC1CCc2c(OC)cccc2N1C` (racemic), for which the Ki was found to be 0.5 nM in assay [1] and 0.03 nM in assay [2]. Moreover, the EC50 in assay [3] amounted to 1.7 nM; in assay [4] it was 0.5 nM. For the same molecule, the figures for the Emax (in assay [3]; with CHO) were 112% and 122%, respectively.

`CCC(=O)NCC1CCc2ccccc2N1C` (racemic): the Ki in assay [1] was 0.2 nM; in assay [2], 0.7 nM. The results for the concentration for a half-maximal effect (EC50) in assay [3] and in assay [4] were 0.9 nM and 0.6 nM, respectively. The maximal effect (Emax) in assay [3] was found to be 69%; in the assay with CHO it was 122%.

Regarding `CC(=O)NCC1CCc2ccccc2N1CCc1ccccc1` (racemic), the results for the Ki in assay [1] and in assay [2] were 3 nM and 171 nM, respectively. In addition, in the assay with CHO, the Emax was below 15%.

In the case of `CCCN1c2ccccc2CCC1CNC(C)=O` (racemic), the Ki worked out at 0.1 nM in assay [1] and 5.8 nM in assay [2]. Besides, the EC50 in assay [3] was determined as 2 nM; in assay [4], 0.2 nM. The values for the maximal effect (Emax) (in assay [3]; in the assay with CHO) were 39% and 58%, respectively.

As for `CCC(=O)NCC1CCc2ccccc2N1CC(=O)NC` (racemic), the Ki is 385 nM in assay [1] and above 10000 nM in assay [2].

On to `CCC(=O)NCC1CCc2ccccc2N1c1ccccc1` (racemic), for which the Ki was 0.06 nM in assay [1] and 1.6 nM in assay [2]. In addition, the values for the EC50 in assay [3] and in assay [4] were 6.2 nM and 0.5 nM, respectively. The figures for the Emax (in assay [3]; in the assay on CHO) were 69% and 90%, respectively.

In the case of `CCNC(=S)NCC1CCc2ccccc2N1C` (racemic), the figures for the Ki in assay [1] and in assay [2] were 15 nM and 22 nM, respectively. The EC50 in assay [3] was 809 nM; in assay [4], 66 nM. In addition, the maximum response (Emax) is 76% in assay [3] and 73% in the assay with CHO.

As for `CCC(=O)NCCC1CCc2ccccc2N1Cc1ccccc1` (racemic), the Ki in assay [1] worked out at 1.6 nM; in assay [2], 326 nM. Also, it took 4.7 nM to reach a half-maximal effect in assay [4] (EC50). For the same molecule, in the assay on CHO, the maximum response (Emax) came to 59%.
